Consider 5 compounds from ChEMBL document CHEMBL2021802, “Synthesis and Evaluation of the Metabolites of AMG 221, a Clinical Candidate for the Treatment of Type 2 Diabetes” (ACS Med Chem Lett, 2011).

Some results are limits rather than exact numbers.

Data set [1] concerns Mus musculus. The experiment in a line: Ex vivo inhibition of 11beta-HSD1 in mouse adipose tissue at 30 mg/kg, po after 6 hrs. It counts as functional. Summed up: (§1)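 Mice dosed orally at 10 or 30 mg/kg. Adipose 11β-HSD1 activity measured ex vivo as percent inhibition.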
A short description of data set [2]: Drug uptake in mouse adipose tissue fat at 10 mg/kg, po after 4 hrs. It counts as ADME, organism-based. Also on record: dose 10 mg/kg, route oral. The note with it: read-out: Drug uptake.
Data set [3] in a line: Half life in CD1 mouse at 2 mg/kg, iv and 10 mg/kg, po. Format: ADME, organism-based. Particulars: in vivo. The gist of the method: (§2)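 Male CD1 mice. IV dosing at 2 mg/kg, formulated either in 20% captisol/80% water or in 10% dimethylacetamide/23% water/67% PEG 400. Oral dosing at 10 mg/kg, formulated either in 10% Pluronic F108/90% OraPlus or in 0.1% Tween-80/0.5% CMC in water. Reported: CL, Vss, t1/2 and oral F.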

Data set [4] can be described thus: Drug uptake in mouse adipose tissue fat at 10 mg/kg, po after 2 hrs. It counts as ADME, organism-based. On the set-up: dose 10 mg/kg, route oral. The note with it: read-out: Drug uptake.
Data set [5] concerns Mus musculus. As to the kind of experiment: Ex vivo inhibition of 11beta-HSD1 in mouse adipose tissue at 30 mg/kg, po after 2 hrs. Format: functional. The gist of the method:
as §1

In data set [6] the test system is Mus musculus. As to the kind of experiment: Ex vivo inhibition of 11beta-HSD1 in mouse adipose tissue at 10 mg/kg, po after 2 hrs. Format: functional. Summed up:
as §1

Data set [7] is described as follows: Oral bioavailability in CD1 mouse at 10 mg/kg. It counts as ADME, organism-based. The note with it: in vivo. Summed up: as §2
The test system of data set [8] is Plasma. The experiment in a line: Free plasma concentration in mouse at 30 mg/kg, po after 4 hrs. It counts as ADME, organism-based. On the set-up: dose 30 mg/kg, route oral. Particulars: in vivo. Summed up:
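Mice dosed orally at 30 mg/kg and sampled at 4 h. Free plasma concentration calculated from total plasma level using mouse plasma protein binding.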

A short description of data set [9]: Drug uptake in mouse adipose tissue fat at 30 mg/kg, po after 2 hrs. The note with it: read-out: Drug uptake. Format: ADME, organism-based. Also on record: dose 30 mg/kg, route oral.
Data set [10] relates to Mus musculus. The experiment in a line: Ex vivo inhibition of 11beta-HSD1 in mouse adipose tissue at 30 mg/kg, po after 8 hrs. It counts as functional. Summed up: as §1
The nature of data set [11]: Plasma concentration in mouse at 30 mg/kg, po after 8 hrs. On the set-up: dose 30 mg/kg, route oral. Format: ADME, organism-based.
The nature of data set [12]: Plasma concentration in mouse at 30 mg/kg, po after 6 hrs. It counts as ADME, organism-based. Also on record: dose 30 mg/kg, route oral.
Data set [13] is described as follows: Oral bioavailability in Sprague-Dawley rat at 10 mg/kg. Format: ADME, organism-based. The note with it: in vivo. Summed up:
(§3)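 Male Sprague-Dawley rats. IV dosing at 2 mg/kg in DMSO. Oral dosing at 10 mg/kg in 0.1% Tween-80/0.5% CMC/99.4% water. Reported: CL, Vss, t1/2 (terminal t1/2 where marked), MRT and oral F.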

Data set [14] relates to Mus musculus. The experiment in a line: Ex vivo inhibition of 11beta-HSD1 in mouse adipose tissue at 10 mg/kg, po after 4 hrs. It counts as functional. Summed up: as §1
Data set [15] can be described thus: Clearance in Sprague-Dawley rat at 2 mg/kg, iv and 10 mg/kg, po. It counts as ADME, organism-based. Particulars: in vivo. Summed up:
as §3

Data set [16] concerns Mus musculus. As to the kind of experiment: Ex vivo inhibition of 11beta-HSD1 in mouse adipose tissue at 30 mg/kg, po after 4 hrs. Format: functional. The gist of the method: as §1
Data set [17] can be described thus: Plasma concentration in mouse at 10 mg/kg, po after 8 hrs. On the set-up: dose 10 mg/kg, route oral. It counts as ADME, organism-based.
The nature of data set [18]: Drug uptake in mouse adipose tissue fat at 30 mg/kg, po after 8 hrs. Also on record: dose 30 mg/kg, route oral. It counts as ADME, organism-based. The note with it: read-out: Drug uptake.
Data set [19] can be described thus: Drug uptake in mouse adipose tissue fat at 30 mg/kg, po after 6 hrs. Format: ADME, organism-based. Also on record: dose 30 mg/kg, route oral. Particulars: read-out: Drug uptake.
Data set [20] in a line: Plasma protein binding in mouse at 30 mg/kg, po after 4 hrs. Format: ADME, organism-based. The note with it: read-out: PPB (converted). On the set-up: dose 30 mg/kg, route oral.
Data set [21] can be described thus: Clearance in CD1 mouse at 2 mg/kg, iv and 10 mg/kg, po. It counts as ADME, organism-based. Particulars: in vivo. Summed up:
as §2

The nature of data set [22]: Half life in Sprague-Dawley rat at 2 mg/kg, iv and 10 mg/kg, po. It counts as ADME, organism-based. The note with it: in vivo. Summed up:
as §3

Data set [23] in a line: Drug uptake in mouse adipose tissue fat at 30 mg/kg, po after 4 hrs. The note with it: read-out: Drug uptake. Also on record: dose 30 mg/kg, route oral. It counts as ADME, organism-based.
Data set [24] in a line: Volume of distribution at steady state in Sprague-Dawley rat at 2 mg/kg, iv and 10 mg/kg, po. Particulars: in vivo, read-out: Vdss. It counts as ADME, organism-based. Summed up: as §3
The nature of data set [25]: Plasma concentration in mouse at 10 mg/kg, po after 4 hrs. Format: ADME, organism-based. Also on record: dose 10 mg/kg, route oral.
Data set [26] can be described thus: Volume of distribution at steady state in CD1 mouse at 2 mg/kg, iv and 10 mg/kg, po. Format: ADME, organism-based. The note with it: in vivo, read-out: Vdss. The gist of the method: as §2
Data set [27] is described as follows: Plasma concentration in mouse at 30 mg/kg, po after 4 hrs. Format: ADME, organism-based. On the set-up: dose 30 mg/kg, route oral.
Data set [28] can be described thus: Plasma concentration in mouse at 10 mg/kg, po after 2 hrs. Also on record: dose 10 mg/kg, route oral. Format: ADME, organism-based.
The target in data set [29] is 11-beta-hydroxysteroid dehydrogenase 1 (Mus musculus, UniProt P50172). As to the kind of experiment: Inhibition of mouse 11beta-HSD1 expressed in Escherichia coli using [3H]cortisone as substrate by scintillation proximity assay. A general note: Scintillation proximity formats need no separation of bound from free tracer.
Sequence of 11-beta-hydroxysteroid dehydrogenase 1 (P50172 whole entry): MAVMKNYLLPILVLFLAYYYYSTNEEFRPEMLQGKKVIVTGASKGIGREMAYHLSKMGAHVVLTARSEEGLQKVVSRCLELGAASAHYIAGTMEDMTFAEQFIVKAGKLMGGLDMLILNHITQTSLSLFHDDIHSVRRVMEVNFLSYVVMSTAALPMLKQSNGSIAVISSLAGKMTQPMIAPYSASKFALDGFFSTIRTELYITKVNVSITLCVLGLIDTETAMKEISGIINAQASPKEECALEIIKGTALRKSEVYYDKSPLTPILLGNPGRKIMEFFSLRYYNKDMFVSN
Data set [30] is described as follows: Plasma concentration in mouse at 10 mg/kg, po after 6 hrs. It counts as ADME, organism-based. Also on record: dose 10 mg/kg, route oral.
Data set [31] can be described thus: Drug uptake in mouse adipose tissue fat at 10 mg/kg, po after 8 hrs. It counts as ADME, organism-based. Also on record: dose 10 mg/kg, route oral. Particulars: read-out: Drug uptake.
Data set [32] in a line: Plasma concentration in mouse at 30 mg/kg, po after 2 hrs. It counts as ADME, organism-based. On the set-up: dose 30 mg/kg, route oral.
Data set [33] is described as follows: Drug uptake in mouse adipose tissue fat at 10 mg/kg, po after 6 hrs. Format: ADME, organism-based. Particulars: read-out: Drug uptake. On the set-up: dose 10 mg/kg, route oral.
A short description of data set [34]: Plasma protein binding in po dosed mouse after 4 hrs. Format: ADME, organism-based. Particulars: read-out: PPB (converted).
A short description of data set [35]: Terminal half life in Sprague-Dawley rat at 2 mg/kg, iv and 10 mg/kg, po. It counts as ADME, organism-based. The note with it: in vivo, read-out: beta t1/2 (converted). Summed up:
as §3

Another data set in a line: in vivo. Particulars: mouse, adipose tissue fat / plasma, po, 50 mg/kg.
In data set [36] the test system is Plasma. The experiment in a line: Free plasma concentration in po dosed mouse after 4 hrs. Particulars: in vivo. Format: ADME, organism-based.

Consider `CC(C)[C@]1(C)SC(N[C@H]2C[C@H]3C[C@@H]2C[C@@H]3O)=NC1=O`, for which the inhibition in vivo (in general, the change of the read-out against control, counted positive when it falls) at 30 mg/kg in the data set on Mus musculus [1] worked out at 36%; in the data set with Mus musculus [5], 51%; in the data set with Mus musculus [10] it was 36%; in the data set on Mus musculus [16], 46%. Moreover, the concentration at 4 h in data set [2] is 820 nM; in data set [23] it was 980 nM; in data set [25] it was 1050 nM; in data set [27], 3590 nM. For the same compound, the half-life in [3] is 5.72 h; in [22] it was 2.17 h. Further, the concentration at 2 h turned out to be 980 nM in data set [4], 4670 nM in [9], 4500 nM in [28] and 19500 nM in data set [32]. Further, the inhibition in vivo at 10 mg/kg in the data set on Mus musculus [6] was 38%; in the data set with Mus musculus [14], 31%. For the same compound, the bioavailability (in general, the share of a dose that reaches the circulation, judged against a reference dose that is usually intravenous) is more than 100% in [7] and 58% in data set [13]. For the same compound, in the data set with Plasma [8], the “Cp(f)” value was determined as 2100 nM. For the same compound, the concentration at 8 h in [11] was determined as 390 nM; in data set [17], 190 nM; in [18] it was 580 nM; in [31], 130 nM. Also, the concentration at 6 h in [12] was 1710 nM; in [19] it was 2020 nM; in [30] it was 380 nM; in data set [33] it was 220 nM. The clearance was 7.33 mL/min/kg in data set [15] and 24.7 mL/min/kg in data set [21]. The fraction unbound at 4 h in data set [20] is 0.591. For the same compound, the values for the Vd in data set [24] and in data set [26] were 0.97 L/kg and 1.43 L/kg, respectively. Affinity in [29] was put at a Ki of 152 nM.

Consider `CC(C)[C@]1(C)SC(N[C@H]2C[C@H]3C[C@@H]2CC3=O)=NC1=O`, for which the Ki – broadly, the dissociation constant of the complex between target and ligand, obtained from inhibition or displacement – in data set [29] worked out at 230 nM.

On to `CC(C)[C@]1(C)SC(N[C@H]2C[C@H]3C[C@@H]2C[C@H]3O)=NC1=O`, for which, in data set [15], the clearance was 12.3 mL/min/kg. Further, the half-life in data set [22] was 2.41 h. Further, the Vd in data set [24] amounted to 1.43 L/kg. This compound yielded a Ki in data set [29] of 181 nM.

As to `CC(C)[C@]1(C)SC(N[C@H]2C[C@@H]3CC[C@H]2C3)=NC1=O`, the half-life in [3] was 3.32 h; in [35] it was 12.2 h. In addition, the fraction unbound at 4 h in [34] is 0.099. The bioavailability in data set [7] amounted to 31%; in [13] it was 34%. Also, the clearance in [15] was 19.3 mL/min/kg; in data set [21], 55.2 mL/min/kg. The Kp (as a rule, the ratio of the level in a tissue or fluid to that in plasma or blood) in “in vivo” turned out to be 1.34. Moreover, the “Cp(f)” value in the data set on Plasma [36] was determined as 240 nM. Further, the Vd in data set [24] came to 1.53 L/kg; in [26] it was 0.9 L/kg.

On to `CC(C)(O)[C@]1(C)SC(N[C@H]2C[C@@H]3CC[C@H]2C3)=NC1=O`, for which the bioavailability in data set [13] worked out at 53%. Besides, the clearance in data set [15] is 32 mL/min/kg. Further, the half-life in data set [22] is 0.24 h. Moreover, in data set [24], the Vd came out at 0.53 L/kg.
